Columns and labels:
Streptococcus mutans [1] = test: Minimum plaque inhibitory concentration using a standard test organism, Streptococcus mutans OMZ-61; assay type: functional, organism-based
Summary of the method: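 Ceramic hydroxylapatite plates were soaked twice for 1 min each in compound at […] (aqueous), air-dried and rinsed, then hung in sucrose beef-extract medium (pH 7.0) inoculated with late-log S. mutans OMZ-61. Incubation was anaerobic at 37 °C for 24 h, and treatment plus reinoculation were repeated for a second 24 h. Plaque was stained with 1% FD&C Red No. 3 and scored visually. The value is the lowest concentration giving no plaque while medium growth matched control.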

Streptococcus mutans [2] = test: Compound is evaluated for minimal bactericidal concentration against plaque formation for Streptococcus mutans; assay type: functional, organism-based
Summary of the method: (§1)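 Preformed in vitro plaques of S. mutans NCTC 10449 or A. viscosus M-100 were grown on ceramic hydroxylapatite under anaerobic conditions at 37 °C in sucrose-supplemented medium. Plaques were immersed for 30 min at 37 °C in compound at 0.3–20 mM, rinsed, and moved to broth containing bromocresol purple. Kill was judged by no acid production, no turbidity increase and no growth on plating at 48 h. Plaques were run in quadruplicate.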

Escherichia coli [3] = test: Antimicrobial minimum inhibitory concentration against Escherichia coli 100/B22; assay type: functional
Summary of the method: (§2)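 Serial twofold tube dilution in tryptose phosphate broth. Each compound was prepared as a 1000 μg/mL aqueous stock and diluted in double-strength broth, then 2×10^5 cells were added. Tubes were incubated aerobically at 37 °C for 24 h. The MIC was taken as the lowest concentration with no visible growth.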

Escherichia coli [4] = test: Antimicrobial minimum inhibitory concentration against Escherichia coli AB1932-1; assay type: functional; summary of the method: as §2
Pseudomonas aeruginosa = test: Minimum antimicrobial inhibitory concentration against Pseudomonas aeruginosa MGH-2; assay type: functional; summary of the method: as §2
Proteus mirabilis = test: Minimum antimicrobial inhibitory concentration against Proteus mirabilis MGH-1; assay type: functional; summary of the method: as §2
Escherichia coli [5] = test: Minimum inhibitory concentration against Escherichia coli (Vogel); assay type: functional; summary of the method: as §2
Klebsiella pneumoniae = test: Minimum inhibitory concentration against Klebsiella pneumonia 39645; assay type: functional; summary of the method: as §2
[6] = Compound is evaluated for stain index; assay type: functional
Summary of the method: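 Ratio of the minimum concentration staining a plaque-free ceramic hydroxylapatite plate to the minimum plaque-inhibiting concentration, both run under the same conditions. Plates got two 1-min soaks (0.1–0.001%), each followed by air-drying, then a water rinse. They were then held 24 h anaerobically at 37 °C in sucrose beef-extract medium, with or without S. mutans OMZ-61, repeated once. Staining was 1-min 1% FD&C Red No. 3, scored visually.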

Actinomyces viscosus = test: Compound is evaluated for minimal bactericidal concentration against plaque formation for Actinomyces viscosus; assay type: functional, organism-based; summary of the method: as §1
Staphylococcus aureus = test: Minimum antimicrobial inhibitory concentration against Staphylococcus aureus; assay type: functional; summary of the method: as §2

SMILES	Concentration (Streptococcus mutans [1]) [%]	Concentration (Streptococcus mutans [2]) [mM]	MIC (Escherichia coli [3]) [µg/mL]	MIC (Escherichia coli [4]) [µg/mL]	MIC (Pseudomonas aeruginosa) [µg/mL]	MIC (Proteus mirabilis) [µg/mL]	MIC (Escherichia coli [5]) [µg/mL]	MIC (Klebsiella pneumoniae) [µg/mL]	Stain index [6]	Concentration (Actinomyces viscosus) [mM]	MIC (Staphylococcus aureus) [µg/mL]
Br.Br.CCCCCCCCCN=c1ccn(CCCCCCCCCCn2ccc(=NCCCCCCCCC)cc2)cc1	0.004	1.35	3.9	3.9	3.9	3.9	2	3.9	1	2.7	2
CCCCCCCN=c1ccn(CCCCCCCCCCn2ccc(=NCCCCCCC)cc2)cc1.Cl.Cl	0.004	0.73	0.5	1	7.8	7.8	0.5	1	10	1.46	0.2
Br.Br.CCCCCCCCCN=c1ccn(CCCCCCCCCCCCn2ccc(=NCCCCCCCCC)cc2)cc1	0.01	1.3	3.9	7.8	3.9	3.9	3.9	3.9	1	2.6	2
CCCCCCCCCN=c1ccn(CCCCCCn2ccc(=NCCCCCCCCC)cc2)cc1.Cl.Cl	0.01	7.3	2	2	15.6	7.8	2	3.9	1	7.3	1
Br.Br.CCCCCCCCN=c1ccn(CCCCCCCCCCCCCCn2ccc(=NCCCCCCCC)cc2)cc1	0.005	1.3	3.9	3.9	3.9	3.9	7.8	7.8	2	2.6	1
CCCCCCCCN=c1ccn(CCCCCCCCn2ccc(=NCCCCCCCC)cc2)cc1.Cl.Cl	0.005	8.8	0.5	1	7.8	3.9	1	1	10	0.88	0.2
Br.Br.CCCCCCCCCN=c1ccn(CCCCCCCCCn2ccc(=NCCCCCCCCC)cc2)cc1	0.004	1.37	2	3.9	3.9	3.9	2	3.9	1	1.37	2
CCCCCCCN=c1ccn(CCCCCCCCCCCCn2ccc(=NCCCCCCC)cc2)cc1.Cl.Cl	0.003	2.81	0.5	1	3.9	2	0.5	2	10	2.81	0.2
CCCCCCN=c1ccn(CCCCCCCCCCCCCCn2ccc(=NCCCCCC)cc2)cc1.Cl.Cl	0.004	1.4	0.5	0.5	3.9	3.9	1	1	1	2.8	0.5
Br.Br.Fc1ccc(N=c2ccn(CCCCCCn3ccc(=Nc4ccc(F)cc4)cc3)cc2)cc1	> 1	–	15.6	15.6	> 62.5	> 125	31.3	> 125	–	–	15.6
Br.Br.CCCCCCCCCCN=c1ccn(CCCCCCn2ccc(=NCCCCCCCCCC)cc2)cc1	0.01	–	7.8	2	7.8	2	2	3.9	–	–	1
Br.Br.N=c1ccn(CCCCCCCCn2ccc(=N)cc2)cc1	> 1	–	250	125	> 500	> 500	125	> 500	–	–	31.3
Br.Br.CCCCC(CC)CN=c1ccn(CCCCCCCCCCCCn2ccc(=NCC(CC)CCCC)cc2)cc1 (stereo not drawn)	0.004	–	1	1	3.9	3.9	1	2	–	–	0.5
Br.Br.CCCCCCCN=c1ccn(CCCCCn2ccc(=NCCCCCCC)cc2)cc1	> 1	–	7.8	3.9	125	> 125	31.3	31.3	–	–	0.5
Br.Br.CCCCCCCCCN=c1ccn(CCCCCCCn2ccc(=NCCCCCCCCC)cc2)cc1	0.004	2.86	2	2	15.6	3.9	1	2	1	7.16	0.5
Br.Br.Clc1ccc(N=c2ccn(CCCCCCCn3ccc(=Nc4ccc(Cl)cc4)cc3)cc2)cc1	> 1	–	3.9	125	> 125	> 125	3.9	> 125	–	–	1
Br.Br.CCCCCCCCCN=c1ccn(CCCCCCCCn2ccc(=NCCCCCCCCC)cc2)cc1	0.004	2.5	2	2	7.8	3.9	3.9	2	1	2.5	1
Br.Br.c1cn(CCCCCn2ccc(=NC3CCCCC3)cc2)ccc1=NC1CCCCC1	> 1	–	> 500	> 500	> 500	> 500	> 500	> 500	–	–	125
Br.Br.CCCCCCCCN=c1ccn(CCCCCCCCCCCCn2ccc(=NCCCCCCCC)cc2)cc1	0.005	2.7	2	2	2	2	2	1	10	1.35	0.5

Source: ChEMBL document CHEMBL1122519, “Bispyridinamines: a new class of topical antimicrobial agents as inhibitors of dental plaque” (1984)
